{"data": "Measured values pooled from the literature", "target": "Serine/threonine-protein kinase 32A (STK32A, Homo sapiens, UniProt Q8WU08)", "note": "Protocols differ between the studies behind these lines."}
{"Structure (SMILES)": "O=C(c1ccc(Nc2ncc(Cl)c(-c3cc4ccccc4s3)n2)cc1)N1CCC(N2CCCC2)CC1", "effect on": "binding", "method": "competition with immobilised ligand", "concentration": "1 µM", "remaining binding": "68%"}
{"Structure (SMILES)": "c1cncc(-c2cccc(Nc3nccc(NC4CCCCC4)n3)c2)c1", "effect on": "binding", "method": "competition with immobilised ligand", "concentration": "10 µM", "remaining binding": "69%"}
{"Structure (SMILES)": "F[C@@H]1CCN(c2nccc(-c3cnn4ncccc34)n2)C1", "effect on": "binding", "concentration": "1 µM", "remaining binding": "100%"}
{"Structure (SMILES)": "Cc1c(NC(=O)c2cc(C(N)=O)nc3cc(F)ccc23)c(C(F)(F)F)nn1Cc1ccc(C(C)(C)C)cc1", "effect on": "cell-free assay", "method": "competition with immobilised ligand", "concentration": "1 µM", "remaining binding": "100%"}
{"Structure (SMILES)": "Nc1ncc2c(n1)-c1c([nH]c3ccc(C#CC4CC4)cc13)CCCC2", "effect on": "binding", "method": "competition with immobilised ligand", "concentration": "1 µM", "remaining binding": "80%"}
{"Structure (SMILES)": "COc1ccnn2ncc(-c3ccnc(N(C)C)n3)c12", "effect on": "binding", "concentration": "1 µM", "remaining binding": "74%"}
{"Structure (SMILES)": "CCC(=O)N[C@H]1CC[C@@H](C(=O)N(C)c2ccc(-c3nc4ccccc4o3)cc2)C1", "effect on": "cell-free assay", "method": "competition with immobilised ligand", "concentration": "1 µM", "remaining binding": "98%"}
{"Structure (SMILES)": "CN(C)c1nccc(-c2cnn3ncccc23)n1", "effect on": "binding", "concentration": "1 µM", "remaining binding": "81%"}
{"Structure (SMILES)": "O=C(NCCCN1CCOCC1)c1ccc(Nc2nccc(-c3cc4ccccc4s3)n2)cc1", "effect on": "binding", "method": "competition with immobilised ligand", "concentration": "1 µM", "remaining binding": "100%"}
{"Structure (SMILES)": "FC(F)(F)Oc1cccc(-c2cnc3ccc(-c4ccncc4)nn23)c1", "effect on": "binding", "method": "competition with immobilised ligand", "concentration": "5 µM", "remaining binding": "75%"}
{"Structure (SMILES)": "CCCOc1ccc([C@@H]2[C@@H](C(=O)O)[C@H](c3ccc4c(c3)OCO4)CN2CC(=O)Nc2c(CC)cccc2CC)cc1", "effect on": "cell-free assay", "method": "competition with immobilised ligand", "concentration": "1 µM", "remaining binding": "85%"}
{"Structure (SMILES)": "N[C@@H]1CCN(c2nccc(-c3cnn4ncccc34)n2)C1", "effect on": "binding", "concentration": "1 µM", "remaining binding": "98%"}
{"Structure (SMILES)": "CN(c1ccnc(CNc2nc(Nc3ccc4c(c3)CC(=O)N4)ncc2C(F)(F)F)n1)S(C)(=O)=O", "effect on": "cell-free assay", "method": "competition with immobilised ligand", "concentration": "1 µM", "remaining binding": "72%"}
{"Structure (SMILES)": "CN(c1nccc(-c2cnn3ncccc23)n1)C1CC1", "effect on": "binding", "concentration": "1 µM", "remaining binding": "100%"}
{"Structure (SMILES)": "O=C(NCCCN1CCOCC1)c1ccc(Nc2ncc(Cl)c(-c3ccc(Cl)s3)n2)cc1", "effect on": "binding", "method": "competition with immobilised ligand", "concentration": "1 µM", "remaining binding": "93%"}
{"Structure (SMILES)": "Cc1c[nH]c2nccc(Oc3c(F)cc(Nc4cc(Cl)nc(N)n4)cc3F)c12", "effect on": "cell-free assay", "method": "competition with immobilised ligand", "concentration": "0.1 µM", "remaining binding": "86%"}
{"Structure (SMILES)": "C[C@@H]1CCN(c2nccc(-c3cnn4ncccc34)n2)C1", "effect on": "binding", "concentration": "1 µM", "remaining binding": "71%"}
{"Structure (SMILES)": "O=C(NCC1CCOCC1)c1n[nH]cc1NC(=O)c1c(F)cccc1F", "effect on": "binding", "method": "competition with immobilised ligand", "concentration": "1 µM", "remaining binding": "88%"}
{"Structure (SMILES)": "N#Cc1ccc(Nc2ccc3[nH]c(=O)[nH]c3c2)c(Cl)c1", "effect on": "binding", "method": "competition with immobilised ligand", "concentration": "1 µM", "remaining binding": "81%"}
{"Structure (SMILES)": "COc1cnc(Nc2cccc(S(N)(=O)=O)c2)nc1N1CCN(c2ccccc2)C(=O)C1", "effect on": "binding", "method": "competition with immobilised ligand", "concentration": "1 µM", "remaining binding": "98%"}
{"Structure (SMILES)": "N#CC1(c2ccccn2)CCN(Cc2cc(C(=O)N3CCCC3)c(=O)n3ccccc23)CC1", "effect on": "cell-free assay", "method": "competition with immobilised ligand", "concentration": "1 µM", "remaining binding": "98%"}
{"Structure (SMILES)": "CN(CCCC(F)(F)F)c1nccc(-c2cnn3ncccc23)n1", "effect on": "binding", "concentration": "1 µM", "remaining binding": "100%"}
